High-throughput results from PubChem BioAssay.
Compounds with a hit are over-represented: about 0.68% of the library has one in this group of screens.
JNK3 blocker: blocks human JNK3 kinase activity. purified JNK3 kinase activity, HTS. inhibition, % at 8 µM. actives 0.61% (n = 60,000). AID 746; in the data active = inhibition above about 17%;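 also: 0% = DMSO and 100% = reference inhibitor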
Target sequence (P53779 whole entry, looked up): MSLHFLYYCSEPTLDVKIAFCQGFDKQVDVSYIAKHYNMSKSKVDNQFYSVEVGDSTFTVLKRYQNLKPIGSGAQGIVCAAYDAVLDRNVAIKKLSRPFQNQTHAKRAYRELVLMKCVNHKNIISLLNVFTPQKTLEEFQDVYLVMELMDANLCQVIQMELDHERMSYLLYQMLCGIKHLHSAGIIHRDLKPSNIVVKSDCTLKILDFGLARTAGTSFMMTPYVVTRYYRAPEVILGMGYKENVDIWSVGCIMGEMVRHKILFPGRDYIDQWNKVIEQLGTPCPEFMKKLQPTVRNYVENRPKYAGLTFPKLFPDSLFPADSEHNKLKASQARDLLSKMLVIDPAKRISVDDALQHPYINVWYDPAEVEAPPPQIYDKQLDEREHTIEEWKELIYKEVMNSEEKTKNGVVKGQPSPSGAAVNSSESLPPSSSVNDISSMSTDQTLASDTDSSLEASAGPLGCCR
AP ELISA ortho: alternative pathway complement inhibition, orthogonal assay; Human serum alternative complement pathway, LPS-coated ELISA, C3 deposition; tested in compound mixtures; inhibition, % at 5 µM; actives 0.08% (n = 62,000); AID 1235;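 active = inhibition above 30% in each of the two pooled mixtures holding the compound, so the lower value exceeds 30%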;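 also: 0% = serum in Mg-EGTA without compound and 100% = EDTA serum blank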
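Test system – human serum alternative complement pathway, C3 deposition on LPS-coated wells · Buffer or medium – diluted human serum in Mg2+-EGTA GVB++ · Compound dosing – 5 µM each compound, pools of ten, 50 µM per pool · Schedule – 1 h serum-compound exposure at 37 °C · Measured by – Anti-C3 ELISA, OD 450 nm · Read-out basis – percent inhibition of C3 deposition onto LPS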
MMP-13 inhibitor: inhibitors of human MMP13. P45452. MMP-13 fTHP FRET cleavage, Mca fluorescence. inhibition, % at 4 µM. actives 0.07% (n = 65,000);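 active = inhibition above the mean of compound-free control plate wells plus 3 SD, cut at about 14% in these data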;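 also: 0% = DMSO wells and 100% = wells with reference MMP-13 inhibitor after basal subtraction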
mHtt clearance: compounds clearing mutant huntingtin protein. HeLa Exon1htt(103Q)mCFP, aggregate imaging; zero = plate's median compound well. actives 0.42% (n = 47,000). inhibition, % at 1.5 µM. AID 853;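 active = inhibition of aggregate fluorescence above about 70%, also judged a hit by eye on the cell image, limit read from the data, passing the limit was not always enough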;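 also: cells exposed to compound for three days before fixation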
The depositor's hits bear a star; / = no result shown.

SMILES	JNK3 blocker	AP ELISA ortho	MMP-13 inhibitor	mHtt clearance
CC(=O)Nc1cccc(-c2nc3ccccc3c(=O)o2)c1	18.4*	26.1	2.4	-41.3
O=C(N/N=C/c1ccccn1)c1ccco1	/	/	/	-11.5
CCOC(=O)c1ccc(NC(=O)N2CCc3ccccc32)cc1	0.8	13.2	2.6	/
CCN1C(=O)c2cccc3c(NC(=O)c4ccc(S(=O)(=O)N5CCOCC5)cc4)ccc1c23	-11.2	3.5	1.2	71.7*
Cc1ccc(C)c(N2CCN(C(=O)C3CCCCN3S(=O)(=O)c3ccc(F)cc3)CC2)c1 (centres undefined)	/	/	/	-8.7
COCCCNc1oc(COc2ccc(Cl)cc2Cl)nc1C#N	3.4	-2.4	2.4	/
CC(=O)Nc1cccc2c1C(=O)NC2=O	-1.0	21.2	-37.0	/
Cc1ccc2nc(NC3=NCN(Cc4ccccc4)CN3)nc(C)c2c1	3.0	9.4	2.3	/
Cc1ccc2c(C)nc(NC3=NCN(Cc4ccccc4)CN3)nc2c1	40.4*	4.3	-0.5	/
CCOC(=O)c1ccccc1NC(=O)Cn1cnc2c(cnn2-c2ccccc2)c1=O	2.4	7.2	-2.4	-6.6
CC(C)c1ccc2oc(=O)cc(CN3CCN(c4ccc(F)cc4)CC3)c2c1	-0.8	39.6*	-5.4	27.7
CC1=C(C#N)C(Nc2ccc(Cl)cn2)(C(F)(F)F)C(=O)N1 (centres undefined)	/	/	/	-14.7
Cc1nc(NCc2ccco2)c(C#N)c2c1COC(C)(C)C2	30.9*	12.9	-22.3	/
Cc1cc(C)n(Cc2ccccc2Cl)n1	-2.5	5.4	4.8	/
CCOC(=O)c1c(N)n[nH]c1-c1ccc(OC)cc1	18.1*	2.5	1.7	-40.8
CCCc1sc(N/N=C/c2ccccn2)nc1-c1ccc(F)cc1	/	/	/	81.9*
O=C(NCCN1CCOCC1)c1ccc2c(c1)N(Cc1ccccc1)C(=O)CS2	/	-10.6	-3.6	-50.0
COc1ccc(OC)c(C(=O)c2coc3ccc(O)cc23)c1	18.4*	21.2	-3.1	31.8
CCCC(=O)Nc1nc2nc(C)cc(=O)n2[nH]1	/	/	/	5.7
Cc1ccc(N2CC(C(=O)Nc3cccnc3)CC2=O)cc1 (centres undefined)	5.0	-3.2	-0.5	-4.5
CCN1C(=O)/C(=C2/C=CC=CN2C)SC1=S	1.1	15.1	20.5*	36.4
COc1ccc(NC(=O)Cc2nc3ccccc3[nH]2)cc1	11.6	8.1	-14.2	-0.7
CCc1nnc(NC(=O)C2CCN(C(=O)NC3CCCCC3)CC2)s1	1.6	34.1*	-2.9	/
O=C(c1ccc(Cl)cc1)c1coc2ccc(O)cc12	/	/	/	-19.3
O=C(CCCCCn1c(SCc2ccncc2)nc2ccccc2c1=O)NCc1ccco1	18.0*	4.1	3.3	-45.3
SMILES	JNK3 blocker	AP ELISA ortho	MMP-13 inhibitor	mHtt clearance
Cc1ccc(C2CC(=O)N(c3ccc(F)cc3)C3=C2C(=O)CCC3)cc1 (centres undefined)	/	/	/	79.4*
O=c1[nH][nH]c(C(F)(F)F)c1C=NCc1ccc(Cl)cc1	/	/	/	-9.2
CCN1C(=S)SC(=O)C1=C1C=C(C)OC(C)=C1	/	4.3	6.2	/
CC(=O)Nc1ccc(NC(=O)Cn2c(CC(=O)N3CCCC3)nc3ccccc32)cc1	4.0	13.4	1.1	-38.2
COc1ccc(-c2noc(COc3ccccc3OC)n2)cc1OC	1.1	7.6	6.1	/
CCN1CCN(C(=O)c2sc3nc(C)nc(N4CCC(C)CC4)c3c2C)CC1	-4.4	/	-0.2	/
CCCc1nnc(SCC(=O)N2C(C)CCCC2C)n1CCCOC (centres undefined)	/	/	/	60.2
COc1ccc2nc(NC(=O)Cc3ccc(OC)c(S(=O)(=O)N4CCOCC4)c3)sc2c1	28.6*	4.2	0.8	8.8
CCOC(=O)CSc1nc2c(sc3ccccc32)c(=O)n1CCCN1CCOCC1	24.0*	14.8	0.3	/
Cc1ccc(CNC(=O)CSc2n[nH]c(N)n2)cc1	7.4	1.4	-1.1	82.2*
CCN1C(=S)SC(=O)C1=C1C=C(C)N(Cc2ccco2)C(C)=C1	/	18.4	18.9*	/
COc1cc(NC(=O)Nc2cccc(C(C)=O)c2)cc(OC)c1OC	-3.4	1.6	-8.3	75.2*
CCOC(=O)CP(=O)(c1ccccc1)c1ccccc1	/	/	/	-11.3
CC(C)(C)OC(=O)N[C@@H](Cc1ccccc1)c1nnc(S(=O)(=O)Cc2ccccc2)o1	0.4	31.3*	2.3	/
O=C(CSc1nc2ccccc2c(=O)n1CCCC(=O)N1CCCC1)NCc1ccco1	/	16.7	1.6	/
CS(=O)(=O)N(CC(=O)N1CCCCCC1)c1ccccc1	6.4	-4.9	-1.3	/
CCOC(=O)c1ccccc1NC(=O)Cn1cnc2c(cnn2-c2ccc(OC)cc2)c1=O	0.5	18.0	-1.3	85.6*
C=CCn1c(COc2ccccc2F)nnc1SCC(=O)NC(=O)NCc1ccco1	1.8	24.6	6.5	/
COc1cc([C@H]2[C@@H]3CCCC[C@]3(O)CCN2CC(=O)Nc2ccc(C)cc2C)ccc1O	5.9	4.9	2.6	11.9
COCCN1Cc2cccc(C(=O)Nc3ccc4c(c3)OCCO4)c2C1=O	-0.4	13.1	16.6*	51.0
c1ccc2nc3c(nc2c1)[nH]c1ccccc13	55.3*	7.4	2.8	/
O=c1nc(-c2ccccc2)c2ccccc2[nH]1	-1.1	8.5	-7.0	48.4
O=C(COc1ccccc1)NCC1CCCO1 (centres undefined)	/	/	/	-6.0
Cc1ccc(N)c(C(O)(C(F)(F)F)C(F)(F)F)c1	1.3	4.2	-1.7	20.1
COc1ccc(N2CCN(C(=O)c3ccc(C)cc3Cl)CC2)cc1	3.0	17.6	4.6	15.3
SMILES	JNK3 blocker	AP ELISA ortho	MMP-13 inhibitor	mHtt clearance
CSc1cccc(NS(=O)(=O)c2ccc(F)cc2)c1	0.7	33.8*	0.2	-33.2
COC(=O)Cc1cc(=O)n(-c2nc3ccccc3[nH]2)[nH]1	-2.2	7.3	57.4*	/
O=c1[nH]c2cc3c(cc2cc1CN(CC1CCCO1)S(=O)(=O)c1ccc(Cl)cc1)OCCO3 (centres undefined)	-2.8	10.3	-19.1	/
CC1(C)Cc2ccccc2-c2nnc(SCC(=O)Nc3ccc4c(c3)OCO4)n21	-2.9	56.4*	4.5	/
S=c1[nH]nc(-c2cccc(Br)c2)o1	19.4*	-0.1	-3.2	/
CCC(=O)Nc1cccc(-c2nc3ccccc3c(=O)o2)c1	14.7	23.5	1.2	-19.6
O=C1NC(=O)c2c(NC(=O)C3CCCO3)cccc21 (centres undefined)	21.2*	-3.1	-23.0	-12.8
COc1cccc(OC)c1C(=O)Nc1cccc(C(C)=O)c1	-4.2	6.2	3.0	6.8
Cc1cc2nnc(SC3CCOC3=O)n2c2ccccc12 (centres undefined)	/	/	1.0	/
C=CCSc1nnc(CSc2nc3sc4c(c3c(=O)[nH]2)CCCC4)n1-c1ccccc1	-6.5	2.0	-16.4	14.8
COc1ccc2nc(NC(=O)c3cccc(S(=O)(=O)N4CCOCC4)c3)sc2c1	/	/	/	29.2
Cc1cc(OCC(=O)O)c2ccccc2n1	-3.3	14.5	-0.1	/
CCn1cc(C(=O)O)c(=O)c2cc(S(=O)(=O)N(C)C)ccc21	-3.9	6.1	-1.9	/
CS(=O)(=O)N(CC(=O)N1CCCC1)c1ccc(OCc2ccccc2)cc1	-3.6	-3.8	0.6	78.0*
O=C1C(c2ccncc2)=C(O)c2ccccc21	56.4*	-1.7	7.5	-43.0
O=C(COc1ccc(F)cc1)NCC1CCCO1 (centres undefined)	/	8.4	-0.1	70.6*
COCCN1Cc2cccc(C(=O)Nc3cccnc3)c2C1=O	4.8	11.8	0.1	-77.1
